Results from ChEMBL document CHEMBL1221358, “Application of a novel in silico high-throughput screen to identify selective inhibitors for protein-protein interactions” (Bioorg Med Chem Lett, 2010).
The source made the active and inactive calls. The calls are words filed in the database; no cut-off is given here.

Experiments:
[1] = biological target: T1, Toll-like receptor 4 (Mus musculus) (UniProt Q9QUK6); assay: Inhibition of LPS-induced TLR4 activation in mouse RAW264.7 cells at 200 nM to 200 uM; assay type: cell-based
T1 sequence (whole entry): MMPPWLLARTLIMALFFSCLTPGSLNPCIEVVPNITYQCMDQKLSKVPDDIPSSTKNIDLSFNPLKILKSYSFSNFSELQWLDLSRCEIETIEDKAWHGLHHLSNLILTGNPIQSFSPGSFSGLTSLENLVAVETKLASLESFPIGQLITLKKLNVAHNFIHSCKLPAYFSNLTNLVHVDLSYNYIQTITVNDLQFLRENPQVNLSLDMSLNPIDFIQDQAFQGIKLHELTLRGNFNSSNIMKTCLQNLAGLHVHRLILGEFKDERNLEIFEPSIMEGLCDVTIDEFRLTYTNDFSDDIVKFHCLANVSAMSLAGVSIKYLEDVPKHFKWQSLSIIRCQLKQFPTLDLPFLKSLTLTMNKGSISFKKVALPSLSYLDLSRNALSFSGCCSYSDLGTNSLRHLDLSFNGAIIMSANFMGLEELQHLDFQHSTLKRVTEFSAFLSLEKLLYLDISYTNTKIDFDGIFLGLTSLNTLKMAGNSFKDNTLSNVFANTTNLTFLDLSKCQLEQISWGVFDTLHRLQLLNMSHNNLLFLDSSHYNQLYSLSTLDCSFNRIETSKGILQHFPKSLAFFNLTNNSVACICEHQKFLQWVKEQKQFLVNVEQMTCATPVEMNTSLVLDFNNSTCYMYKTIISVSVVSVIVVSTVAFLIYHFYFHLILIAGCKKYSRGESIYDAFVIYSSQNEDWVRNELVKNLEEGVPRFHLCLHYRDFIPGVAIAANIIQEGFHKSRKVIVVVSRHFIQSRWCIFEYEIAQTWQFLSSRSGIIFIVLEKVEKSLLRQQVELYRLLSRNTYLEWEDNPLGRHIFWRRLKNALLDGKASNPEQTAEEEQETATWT
Procedure, shortened: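 RAW264.7 mouse macrophages plated at 2×10^5 cells/ml on glass-bottom dishes 18 h before imaging. Washed with HBSS/25 mM HEPES pH 7.4, then placed in warmed conditioned Hanks imaging medium. Live-cell frames taken every 7.5 s: 5 baseline frames, vehicle or antagonist added, 20 frames, then LPS (E. coli 0111:B4) added, 20 further frames. C5a added to non-responding dishes to confirm the cells could respond.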

RAW264.7 = assay: Cytotoxicity against mouse RAW264.7 cells; assay type: cell-based
[2] = biological target: Toll-like receptor 4 (Homo sapiens) (UniProt O00206); assay: Inhibition of TLR4 binding to […]
Chain of Toll-like receptor 4 (Homo sapiens) (O00206 whole entry): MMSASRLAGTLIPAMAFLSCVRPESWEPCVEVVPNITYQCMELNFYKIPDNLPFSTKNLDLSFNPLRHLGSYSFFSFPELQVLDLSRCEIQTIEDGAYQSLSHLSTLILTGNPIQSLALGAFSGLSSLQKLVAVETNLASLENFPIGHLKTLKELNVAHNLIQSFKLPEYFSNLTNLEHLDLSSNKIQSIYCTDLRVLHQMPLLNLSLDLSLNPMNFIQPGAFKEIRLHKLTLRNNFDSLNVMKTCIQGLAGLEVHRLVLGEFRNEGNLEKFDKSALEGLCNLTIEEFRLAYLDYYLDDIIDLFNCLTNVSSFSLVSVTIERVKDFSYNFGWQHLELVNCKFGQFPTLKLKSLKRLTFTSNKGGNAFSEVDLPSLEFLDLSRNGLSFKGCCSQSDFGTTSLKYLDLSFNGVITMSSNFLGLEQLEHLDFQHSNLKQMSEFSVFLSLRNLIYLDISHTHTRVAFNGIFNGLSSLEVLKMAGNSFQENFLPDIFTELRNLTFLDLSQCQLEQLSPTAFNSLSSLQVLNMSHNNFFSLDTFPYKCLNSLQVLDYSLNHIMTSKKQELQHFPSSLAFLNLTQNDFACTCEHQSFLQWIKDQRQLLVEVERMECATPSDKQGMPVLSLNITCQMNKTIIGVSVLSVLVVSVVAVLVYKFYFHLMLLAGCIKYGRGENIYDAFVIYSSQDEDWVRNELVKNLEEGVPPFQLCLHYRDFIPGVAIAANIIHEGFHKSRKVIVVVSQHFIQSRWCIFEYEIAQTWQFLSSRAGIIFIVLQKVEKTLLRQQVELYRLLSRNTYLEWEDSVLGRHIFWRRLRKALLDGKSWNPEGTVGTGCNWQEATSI

[3] = biological target: T1, Toll-like receptor 4 (Mus musculus); assay: Inhibition TLR4-mediated NO production in mouse RAW264.7 cells at 300 nM
[4] = biological target: T2, Toll-like receptor 3 (Mus musculus) (UniProt Q99MB1); assay: Inhibition TLR3-mediated NO production in mouse RAW264.7 cells at 300 nM
T2 sequence (whole entry): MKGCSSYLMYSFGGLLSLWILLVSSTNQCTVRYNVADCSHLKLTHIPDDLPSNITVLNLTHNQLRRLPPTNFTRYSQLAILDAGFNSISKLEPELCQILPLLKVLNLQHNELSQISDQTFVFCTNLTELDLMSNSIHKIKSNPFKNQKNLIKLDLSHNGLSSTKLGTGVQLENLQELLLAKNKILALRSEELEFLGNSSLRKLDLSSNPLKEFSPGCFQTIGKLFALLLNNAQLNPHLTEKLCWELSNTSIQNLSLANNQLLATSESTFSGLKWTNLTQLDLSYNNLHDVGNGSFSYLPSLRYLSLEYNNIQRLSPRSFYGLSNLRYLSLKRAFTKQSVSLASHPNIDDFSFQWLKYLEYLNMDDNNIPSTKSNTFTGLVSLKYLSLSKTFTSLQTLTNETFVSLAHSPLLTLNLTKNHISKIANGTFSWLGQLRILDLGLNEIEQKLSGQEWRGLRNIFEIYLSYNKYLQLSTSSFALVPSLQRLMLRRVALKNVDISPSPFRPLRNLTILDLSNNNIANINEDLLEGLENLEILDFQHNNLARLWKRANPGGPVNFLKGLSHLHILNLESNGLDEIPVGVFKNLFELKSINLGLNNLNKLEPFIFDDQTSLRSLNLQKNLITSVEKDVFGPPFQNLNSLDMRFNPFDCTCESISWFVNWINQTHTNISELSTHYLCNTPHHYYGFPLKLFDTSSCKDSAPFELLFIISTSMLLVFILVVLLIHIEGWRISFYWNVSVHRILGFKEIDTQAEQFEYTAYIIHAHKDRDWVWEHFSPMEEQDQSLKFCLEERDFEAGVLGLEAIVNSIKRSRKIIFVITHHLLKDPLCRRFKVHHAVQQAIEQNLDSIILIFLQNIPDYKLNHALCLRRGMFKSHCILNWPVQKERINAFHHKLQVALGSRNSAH

[5] = biological target: Toll-like receptor 2 (Mus musculus) (UniProt Q9QUN7); assay: Inhibition TLR2-mediated NO production in mouse RAW264.7 cells at 300 nM
Chain of Toll-like receptor 2 (Mus musculus) (Q9QUN7 whole entry): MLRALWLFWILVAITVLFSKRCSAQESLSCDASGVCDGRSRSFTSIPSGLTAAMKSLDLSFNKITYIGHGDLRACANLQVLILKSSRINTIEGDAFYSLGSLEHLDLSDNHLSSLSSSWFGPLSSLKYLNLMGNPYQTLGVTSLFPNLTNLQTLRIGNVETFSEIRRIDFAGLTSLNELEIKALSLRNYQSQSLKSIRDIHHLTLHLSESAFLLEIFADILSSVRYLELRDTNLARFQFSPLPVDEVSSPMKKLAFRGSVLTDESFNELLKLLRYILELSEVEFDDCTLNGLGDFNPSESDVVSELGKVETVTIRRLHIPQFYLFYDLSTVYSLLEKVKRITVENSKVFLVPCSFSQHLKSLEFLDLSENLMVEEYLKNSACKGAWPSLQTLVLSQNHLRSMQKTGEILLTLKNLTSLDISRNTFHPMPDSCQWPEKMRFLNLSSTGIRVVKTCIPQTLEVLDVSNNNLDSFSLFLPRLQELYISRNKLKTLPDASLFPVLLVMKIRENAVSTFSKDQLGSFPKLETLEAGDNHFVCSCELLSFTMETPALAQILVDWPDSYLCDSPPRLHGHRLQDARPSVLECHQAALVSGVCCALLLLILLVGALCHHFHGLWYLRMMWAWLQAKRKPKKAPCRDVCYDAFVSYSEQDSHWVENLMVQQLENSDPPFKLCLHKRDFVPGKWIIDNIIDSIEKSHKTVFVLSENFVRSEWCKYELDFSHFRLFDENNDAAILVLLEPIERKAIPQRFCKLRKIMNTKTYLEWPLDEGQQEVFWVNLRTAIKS

[6] = biological target: T3, Toll-like receptor 6 (Mus musculus) (UniProt Q9EPW9); assay: Inhibition TLR6-mediated NO production in mouse RAW264.7 cells at 300 nM
T3 sequence (whole entry): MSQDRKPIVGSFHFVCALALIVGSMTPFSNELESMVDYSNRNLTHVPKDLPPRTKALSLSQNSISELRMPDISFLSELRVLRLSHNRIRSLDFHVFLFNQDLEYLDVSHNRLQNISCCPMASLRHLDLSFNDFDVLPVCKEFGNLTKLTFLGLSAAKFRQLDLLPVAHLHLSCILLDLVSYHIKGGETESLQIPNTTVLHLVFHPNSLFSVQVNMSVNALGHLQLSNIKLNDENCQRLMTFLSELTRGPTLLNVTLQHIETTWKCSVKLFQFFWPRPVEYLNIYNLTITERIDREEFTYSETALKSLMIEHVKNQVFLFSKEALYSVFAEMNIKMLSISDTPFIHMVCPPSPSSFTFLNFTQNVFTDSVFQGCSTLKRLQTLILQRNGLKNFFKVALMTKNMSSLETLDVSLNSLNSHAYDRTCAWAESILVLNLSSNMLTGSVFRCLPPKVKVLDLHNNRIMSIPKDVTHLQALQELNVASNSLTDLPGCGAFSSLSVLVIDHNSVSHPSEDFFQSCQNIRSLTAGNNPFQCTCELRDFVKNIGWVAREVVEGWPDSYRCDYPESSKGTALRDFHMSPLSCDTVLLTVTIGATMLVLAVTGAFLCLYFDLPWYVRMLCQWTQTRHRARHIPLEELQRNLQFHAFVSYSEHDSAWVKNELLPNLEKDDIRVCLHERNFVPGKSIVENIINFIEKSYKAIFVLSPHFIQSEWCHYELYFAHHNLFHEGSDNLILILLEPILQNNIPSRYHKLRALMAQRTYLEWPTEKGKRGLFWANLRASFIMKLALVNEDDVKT

[7] = biological target: T4, Toll-like receptor 7 (Mus musculus) (UniProt P58681); assay: Inhibition TLR7-mediated NO production in mouse RAW264.7 cells at 300 nM
T4 sequence (whole entry): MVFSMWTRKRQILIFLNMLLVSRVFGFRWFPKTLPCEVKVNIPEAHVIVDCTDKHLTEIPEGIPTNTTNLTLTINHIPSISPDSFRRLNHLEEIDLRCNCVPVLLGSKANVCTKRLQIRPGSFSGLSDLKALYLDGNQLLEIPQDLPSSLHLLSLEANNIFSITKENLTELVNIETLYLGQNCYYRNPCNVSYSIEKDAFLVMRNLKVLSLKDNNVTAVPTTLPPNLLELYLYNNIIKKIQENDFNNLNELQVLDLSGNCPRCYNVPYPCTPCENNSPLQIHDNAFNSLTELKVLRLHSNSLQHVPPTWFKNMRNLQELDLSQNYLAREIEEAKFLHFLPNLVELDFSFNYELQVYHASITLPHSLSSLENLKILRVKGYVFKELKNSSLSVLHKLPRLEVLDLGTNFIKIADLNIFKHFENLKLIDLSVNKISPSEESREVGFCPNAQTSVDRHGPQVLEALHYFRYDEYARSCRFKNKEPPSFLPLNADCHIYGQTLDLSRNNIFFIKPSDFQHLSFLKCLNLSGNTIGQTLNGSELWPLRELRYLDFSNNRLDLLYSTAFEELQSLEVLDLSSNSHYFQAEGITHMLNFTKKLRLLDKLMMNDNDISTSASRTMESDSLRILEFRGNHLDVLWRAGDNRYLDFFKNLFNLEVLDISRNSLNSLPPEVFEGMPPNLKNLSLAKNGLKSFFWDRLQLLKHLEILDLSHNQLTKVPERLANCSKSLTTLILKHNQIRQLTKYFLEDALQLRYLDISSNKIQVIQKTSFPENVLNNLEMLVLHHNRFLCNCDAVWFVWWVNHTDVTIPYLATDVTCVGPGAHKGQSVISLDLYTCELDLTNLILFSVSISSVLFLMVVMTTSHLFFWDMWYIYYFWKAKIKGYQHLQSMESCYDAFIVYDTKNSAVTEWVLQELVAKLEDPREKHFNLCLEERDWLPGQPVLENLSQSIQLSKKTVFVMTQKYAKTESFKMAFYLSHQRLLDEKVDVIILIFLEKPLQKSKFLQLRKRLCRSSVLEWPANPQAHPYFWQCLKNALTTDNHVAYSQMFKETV

[8] = biological target: T5, Toll-like receptor 1 (Mus musculus) (UniProt Q9EPQ1); assay: Inhibition TLR1-mediated NO production in mouse RAW264.7 cells at 300 nM
T5 sequence (whole entry): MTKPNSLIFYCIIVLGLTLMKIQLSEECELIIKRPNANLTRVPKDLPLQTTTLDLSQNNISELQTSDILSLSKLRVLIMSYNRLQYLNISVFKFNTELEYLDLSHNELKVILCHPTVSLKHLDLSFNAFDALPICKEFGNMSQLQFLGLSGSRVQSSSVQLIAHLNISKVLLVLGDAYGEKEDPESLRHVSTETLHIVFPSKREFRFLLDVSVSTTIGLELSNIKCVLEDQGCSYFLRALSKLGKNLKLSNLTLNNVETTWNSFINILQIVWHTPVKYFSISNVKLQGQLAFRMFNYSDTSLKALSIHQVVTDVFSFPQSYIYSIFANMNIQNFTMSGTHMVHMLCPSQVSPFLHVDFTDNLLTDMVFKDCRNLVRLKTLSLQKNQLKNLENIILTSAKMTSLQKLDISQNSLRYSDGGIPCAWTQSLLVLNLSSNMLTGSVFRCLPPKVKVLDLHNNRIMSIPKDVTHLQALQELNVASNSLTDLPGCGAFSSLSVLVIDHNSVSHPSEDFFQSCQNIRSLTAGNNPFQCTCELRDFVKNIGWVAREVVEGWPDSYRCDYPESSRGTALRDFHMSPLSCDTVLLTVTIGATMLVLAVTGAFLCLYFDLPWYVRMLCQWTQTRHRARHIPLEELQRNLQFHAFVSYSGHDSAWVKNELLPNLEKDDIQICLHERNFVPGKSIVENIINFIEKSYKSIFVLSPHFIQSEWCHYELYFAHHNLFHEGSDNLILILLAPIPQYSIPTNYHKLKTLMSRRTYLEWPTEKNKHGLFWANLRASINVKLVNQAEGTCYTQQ

Activity [1]	Activity [2]	Activity [3]	Activity [4]	Activity [5]	Activity [6]	Activity [7]	Activity [8]	SMILES	Activity (RAW264.7)
Active	Active	Active	inactive	inactive	inactive	inactive	inactive	CCOc1ccc(OCC(O)CN(C)Cc2c(C)nn(Cc3ccccc3Cl)c2C)cc1 (configuration not stated)	Non-toxic
Active	Active	–	–	–	–	–	–	CC(C)CC(=O)Nc1ccc(OC(=O)C23CC4CC(CC(C4)C2)C3)cc1	Non-toxic
